{"source": "ChEMBL document CHEMBL2406962", "about": "“Adenosine Dioxolane Nucleoside Phosphoramidates as Antiviral Agents for Human Immunodeficiency and Hepatitis B Viruses” (ACS Med Chem Lett, 2013)", "key": {"[1]": {"tested_on": "Huh-7", "experiment": "Cytotoxicity against human HuH7 cells after 2 to 4 days by MTT assay", "format": "cell-based"}, "[2]": {"tested_on": "Hepatitis B virus", "experiment": "Antiviral activity against Hepatitis B virus infected in human HepAD38 cells after 5 days", "format": "functional, organism-based", "conditions": "HePAD38, 120 h"}, "[3]": {"tested_on": "Human immunodeficiency virus 1", "experiment": "Antiviral activity against Human immunodeficiency virus 1 LAI infected in PHA-stimulated human PBMC", "format": "functional, organism-based"}, "[4]": {"tested_on": "PBMC", "experiment": "Cytotoxicity against human PBMC after 2 to 4 days by MTT assay", "format": "cell-based", "summary_of_the_method": "(§1)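 Cytotoxicity in human PBM cells, Vero (African green monkey kidney epithelial) cells and CEM (human T-cell-derived line) cells, with compounds tested up to 100 μM.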"}, "[5]": {"tested_on": "PBMC", "experiment": "Drug metabolism in human PBMC assessed as dioxolane-A triphosphate level measured per 10^6 cells at 50 uM after 4 hrs by LC-MS/MS analysis", "format": "ADME, cell-based", "parameters": "unit: pmol/10^6 cells"}, "[6]": {"tested_on": "HepG2", "experiment": "Cytotoxicity against human HepG2 cells after 2 to 4 days by neutral red dye uptake assay", "format": "cell-based"}, "[7]": {"tested_on": "Vero", "experiment": "Cytotoxicity against African green monkey Vero cells after 2 to 4 days by MTT assay", "format": "cell-based", "conditions": "chlorocebus sabaeus", "summary_of_the_method": "as §1"}, "[8]": {"tested_on": "CCRF-CEM", "experiment": "Cytotoxicity against human CEM cells after 2 to 4 days by MTT assay", "format": "cell-based", "summary_of_the_method": "as §1"}, "[9]": {"tested_on": "PBMC", "experiment": "Drug metabolism in human PBMC assessed as 6-cyclopropylamino purine dioxolane triphosphate level measured per 10^6 cells at 50 uM after 4 hrs by LC-MS/MS analysis", "format": "ADME, cell-based"}, "[10]": {"experiment": "in vivo", "conditions": "mouse"}}, "data": [{"compound": "CCOC(=O)[C@H](C)NP(=O)(OC[C@@H]1OC[C@H](n2cnc3c(N)ncnc32)O1)Oc1ccccc1", "note": "(stereo partly drawn)", "values": [{"measurement": "CC50", "setting": "[1]", "result": 7.3, "unit": "µM"}, {"measurement": "EC50", "setting": "[2]", "result": 0.03, "unit": "µM"}, {"measurement": "EC50", "setting": "[3]", "result": 0.00056, "unit": "µM"}, {"measurement": "CC50", "setting": "[4]", "result": 2, "unit": "µM"}, {"measurement": "Drug metabolism", "setting": "[5]", "result": 200, "unit": "pmol"}, {"measurement": "CC50", "setting": "[6]", "result": "> 100", "unit": "µM"}, {"measurement": "CC50", "setting": "[7]", "result": 80, "unit": "µM"}, {"measurement": "CC50", "setting": "[8]", "result": 18, "unit": "µM"}]}, {"compound": "CCOC(=O)CCc1ccccc1OP(=O)(N[C@@H](C)C(=O)OCC)OC[C@@H]1OC[C@H](n2cnc3c(N)ncnc32)O1", "note": "(stereo partly drawn)", "values": [{"measurement": "CC50", "setting": "[1]", "result": 12, "unit": "µM"}, {"measurement": "EC50", "setting": "[2]", "result": 0.3, "unit": "µM"}, {"measurement": "EC50", "setting": "[3]", "result": 0.0033, "unit": "µM"}, {"measurement": "CC50", "setting": "[4]", "result": 12, "unit": "µM"}, {"measurement": "Drug metabolism", "setting": "[5]", "result": 90, "unit": "pmol"}, {"measurement": "CC50", "setting": "[6]", "result": "> 100", "unit": "µM"}, {"measurement": "CC50", "setting": "[7]", "result": 36, "unit": "µM"}, {"measurement": "CC50", "setting": "[8]", "result": 53, "unit": "µM"}]}, {"compound": "CCOC(=O)CCc1ccccc1OP(=O)(N[C@@H](C)C(=O)OCC)OC[C@@H]1OC[C@H](n2cnc3c(NC4CC4)ncnc32)O1", "note": "(stereo partly drawn)", "values": [{"measurement": "Drug metabolism", "setting": "[9]", "result": 0.19, "unit": "pmol"}, {"measurement": "CC50", "setting": "[1]", "result": 65, "unit": "µM"}, {"measurement": "EC50", "setting": "[2]", "result": "> 10", "unit": "µM"}, {"measurement": "EC50", "setting": "[3]", "result": 0.77, "unit": "µM"}, {"measurement": "CC50", "setting": "[4]", "result": "> 100", "unit": "µM"}, {"measurement": "Drug metabolism", "setting": "[5]", "result": 0.14, "unit": "pmol"}, {"measurement": "CC50", "setting": "[6]", "result": "> 100", "unit": "µM"}, {"measurement": "CC50", "setting": "[7]", "result": "> 100", "unit": "µM"}, {"measurement": "CC50", "setting": "[8]", "result": "> 100", "unit": "µM"}]}, {"compound": "Oc1ccccc1", "note": "[PHENOL]", "values": [{"measurement": "LD50", "setting": "[10]", "result": 270, "unit": "mg/kg"}]}, {"compound": "CC(C)OC(=O)CCc1ccccc1OP(=O)(N[C@@H](C)C(=O)OC(C)C)OC[C@@H]1OC[C@H](n2cnc3c(NC4CC4)ncnc32)O1", "note": "(stereo partly drawn)", "values": [{"measurement": "CC50", "setting": "[1]", "result": 57, "unit": "µM"}, {"measurement": "EC50", "setting": "[2]", "result": "> 10", "unit": "µM"}, {"measurement": "EC50", "setting": "[3]", "result": 11, "unit": "µM"}, {"measurement": "CC50", "setting": "[4]", "result": "> 100", "unit": "µM"}, {"measurement": "CC50", "setting": "[6]", "result": "> 100", "unit": "µM"}, {"measurement": "CC50", "setting": "[7]", "result": "> 100", "unit": "µM"}, {"measurement": "CC50", "setting": "[8]", "result": 84, "unit": "µM"}]}, {"compound": "CCOC(=O)CCc1ccccc1OP(=O)(N[C@@H](C)C(=O)OCC)OC[C@@H]1OC[C@H](n2cnc3c(OC)ncnc32)O1", "note": "(stereo partly drawn)", "values": [{"measurement": "CC50", "setting": "[1]", "result": 80, "unit": "µM"}, {"measurement": "EC50", "setting": "[2]", "result": "> 10", "unit": "µM"}, {"measurement": "EC50", "setting": "[3]", "result": 0.42, "unit": "µM"}, {"measurement": "CC50", "setting": "[4]", "result": "> 100", "unit": "µM"}, {"measurement": "CC50", "setting": "[6]", "result": "> 100", "unit": "µM"}, {"measurement": "CC50", "setting": "[7]", "result": 93, "unit": "µM"}, {"measurement": "CC50", "setting": "[8]", "result": "> 100", "unit": "µM"}]}, {"compound": "Nc1ncnc2c1ncn2[C@H]1CO[C@@H](CO)O1", "values": [{"measurement": "Drug metabolism", "setting": "[5]", "result": 0.18, "unit": "pmol"}]}, {"compound": "CCOC(=O)[C@H](C)NP(=O)(OC[C@@H]1OC[C@H](n2cnc3c(NC4CC4)ncnc32)O1)Oc1ccccc1", "note": "(stereo partly drawn)", "values": [{"measurement": "Drug metabolism", "setting": "[9]", "result": 0.13, "unit": "pmol"}, {"measurement": "CC50", "setting": "[1]", "result": "> 100", "unit": "µM"}, {"measurement": "EC50", "setting": "[2]", "result": 0.8, "unit": "µM"}, {"measurement": "EC50", "setting": "[3]", "result": 0.086, "unit": "µM"}, {"measurement": "CC50", "setting": "[4]", "result": "> 100", "unit": "µM"}, {"measurement": "Drug metabolism", "setting": "[5]", "result": 0.11, "unit": "pmol"}, {"measurement": "CC50", "setting": "[6]", "result": "> 100", "unit": "µM"}, {"measurement": "CC50", "setting": "[7]", "result": "> 100", "unit": "µM"}, {"measurement": "CC50", "setting": "[8]", "result": "> 100", "unit": "µM"}]}, {"compound": "OC[C@@H]1OC[C@H](n2cnc3c(NC4CC4)ncnc32)O1", "values": [{"measurement": "CC50", "setting": "[1]", "result": "> 100", "unit": "µM"}, {"measurement": "EC50", "setting": "[2]", "result": "> 10", "unit": "µM"}, {"measurement": "EC50", "setting": "[3]", "result": 92, "unit": "µM"}, {"measurement": "CC50", "setting": "[4]", "result": "> 100", "unit": "µM"}, {"measurement": "CC50", "setting": "[6]", "result": "> 100", "unit": "µM"}, {"measurement": "CC50", "setting": "[7]", "result": "> 100", "unit": "µM"}, {"measurement": "CC50", "setting": "[8]", "result": "> 100", "unit": "µM"}]}, {"compound": "Nc1nc(N)c2ncn([C@H]3CO[C@@H](CO)O3)c2n1", "note": "[AMDOXOVIR]", "values": [{"measurement": "CC50", "setting": "[1]", "result": "> 100", "unit": "µM"}, {"measurement": "EC50", "setting": "[2]", "result": "> 9", "unit": "µM"}, {"measurement": "EC50", "setting": "[3]", "result": 0.4, "unit": "µM"}, {"measurement": "CC50", "setting": "[4]", "result": "> 100", "unit": "µM"}, {"measurement": "CC50", "setting": "[6]", "result": "> 100", "unit": "µM"}, {"measurement": "CC50", "setting": "[7]", "result": "> 100", "unit": "µM"}, {"measurement": "CC50", "setting": "[8]", "result": "> 100", "unit": "µM"}]}, {"compound": "COc1ncnc2c1ncn2[C@H]1CO[C@@H](COP(=O)(N[C@@H](C)C(=O)OC(C)C)Oc2ccccc2CCC(=O)OC(C)C)O1", "note": "(stereo partly drawn)", "values": [{"measurement": "CC50", "setting": "[1]", "result": 52, "unit": "µM"}, {"measurement": "EC50", "setting": "[2]", "result": "> 10", "unit": "µM"}, {"measurement": "EC50", "setting": "[3]", "result": 7, "unit": "µM"}, {"measurement": "CC50", "setting": "[4]", "result": "> 100", "unit": "µM"}, {"measurement": "CC50", "setting": "[6]", "result": "> 100", "unit": "µM"}, {"measurement": "CC50", "setting": "[7]", "result": "> 100", "unit": "µM"}, {"measurement": "CC50", "setting": "[8]", "result": "> 100", "unit": "µM"}]}, {"compound": "CCOC(=O)[C@H](C)NP(=O)(OC[C@@H]1OC[C@H](n2cnc3c(OC)ncnc32)O1)Oc1ccccc1", "note": "(stereo partly drawn)", "values": [{"measurement": "CC50", "setting": "[1]", "result": 80, "unit": "µM"}, {"measurement": "EC50", "setting": "[2]", "result": "> 10", "unit": "µM"}, {"measurement": "EC50", "setting": "[3]", "result": 0.34, "unit": "µM"}, {"measurement": "CC50", "setting": "[4]", "result": "> 100", "unit": "µM"}, {"measurement": "CC50", "setting": "[6]", "result": "> 100", "unit": "µM"}, {"measurement": "CC50", "setting": "[7]", "result": "> 100", "unit": "µM"}, {"measurement": "CC50", "setting": "[8]", "result": "> 100", "unit": "µM"}]}]}
